E-sel inducer: E-selectin induction in HUVECs, primary screen, imaging, HUVEC, immunofluorescence imaging, single point | activation, % at 7.58 µM | P16581 | 0.37% of 260,000 active | normalized: neutral wells 0, TNF-alpha wells 100;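 active means mean E-selectin-positive cell signal at least 10% of the positive control, reached in at least 60% of replicates, without over 20% cell loss; inconclusive means no rule given, readout overlaps actives, possibly toxicity-flagged; inactive means the rest, including those meeting only one limit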
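material = human umbilical vein endothelial cells (HUVEC), E-selectin induction | quantity = 3,000 cells/well | medium = EGM-2 growth medium on 0.1% gelatin-coated wells | technique = immunofluorescence imaging | read-out basis = % PE-positive cells | control set = TNF-alpha positive control, DMSO neutral control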
DENV2 CPE rescue: inhibitors of DENV2 cytopathic effect, primary screen, cell-based, plate reader, single concentration. DENV2-infected cells, cytopathic effect rescue. CPE inhibition, % at 9.99 µM. 1.7% of 350,000 active. AID 651640, 2012; in the data active means CPE inhibition above about 20%, passing the limit was not always enough; inconclusive means no clear call, values can overlap the other calls; tested in BHK-21 cells;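 further: 0% = median of neutral control wells and 100% = median of positive control wells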
SIRT5 inh: SIRT5 desuccinylase inhibitors, primary screen, biochemical, fluorescence imaging, single point, set 5 | 1.1% of 330,000 active | AID 652115, 2013 | NAD-dependent protein deacylase sirtuin-5, mitochondrial (Homo sapiens), Q9NXA8 | inhibition, % at 15 µM | Purified SirT5, succinyl-peptide AMC, trypsin-coupled fluorescence; in the data active means inhibition above about 15%; inconclusive means no clear call, values can overlap the other calls
Target sequence (Q9NXA8 whole entry, looked up): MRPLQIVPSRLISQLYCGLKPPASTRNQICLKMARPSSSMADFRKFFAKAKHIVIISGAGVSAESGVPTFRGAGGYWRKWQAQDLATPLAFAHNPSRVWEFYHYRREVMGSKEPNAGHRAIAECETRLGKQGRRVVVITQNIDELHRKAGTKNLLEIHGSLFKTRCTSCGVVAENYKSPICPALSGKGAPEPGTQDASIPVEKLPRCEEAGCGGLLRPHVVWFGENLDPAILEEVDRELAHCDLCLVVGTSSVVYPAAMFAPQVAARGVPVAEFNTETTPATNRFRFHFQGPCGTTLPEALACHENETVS
* hit, by the source's call; u = inconclusive; x = no result shown; ! = repeats disagree. Shown are actives, neighbours in structure and some others; about 2.8% of the full set was active somewhere.

SMILES	E-sel inducer	DENV2 CPE rescue	SIRT5 inh
COc1ccc(NC(=O)N(C)C[C@H]2Oc3c(NS(=O)(=O)c4ccc(Cl)cc4)cccc3C(=O)N([C@H](C)CO)C[C@H]2C)cc1	0	49*	5
CC(C)NC(=O)N(C)C[C@H]1OCCCC[C@H](C)Oc2ccc(NC(=O)c3ccccc3)cc2C(=O)N([C@@H](C)CO)C[C@@H]1C	1	x	5
CCOC(=O)c1cn(CC)c2cc3c(cc2c1=O)OCO3	0	25*	-1
CCC(=O)N(C)C[C@@H]1Oc2cc(-c3cccc(OC)c3)ccc2S(=O)(=O)N([C@H](C)CO)C[C@H]1C	1	3	1
C[C@H]1CN([C@@H](C)CO)C(=O)Cc2cc(NS(=O)(=O)c3ccc(F)cc3)ccc2O[C@H]1CN(C)CC1CC1	0	-3	-1
C[C@H](CO)N1C[C@H](C)[C@@H](CN(C)S(=O)(=O)c2ccccc2F)Oc2cc(C#Cc3cccc(F)c3)ccc2S1(=O)=O	2	x	1
COc1ccc(S(=O)(=O)N(C)C[C@@H]2OCCCC[C@@H](C)Oc3ccc(NC(=O)c4ccccc4)cc3C(=O)N([C@@H](C)CO)C[C@@H]2C)cc1	0	29*	4
C[C@@H]1CN([C@H](C)CO)C(=O)c2cc(NC(=O)C3CC3)ccc2O[C@H]1CN(C)S(=O)(=O)c1cn(C)cn1	0	13	-2
O=C(C[C@H]1CC[C@H]2NC[C@H](O)COC[C@@H]2O1)NCCN1CCCCC1	0	-1	9
C[C@@H]1CN([C@@H](C)CO)C(=O)c2cc(NC(=O)CCCN(C)C)ccc2O[C@@H](C)CCCCO[C@H]1CN(C)Cc1ccc(C(F)(F)F)cc1	0	17	-1
CO[C@@H]1CN(C)C(=O)c2cc(NS(=O)(=O)CC(F)(F)F)ccc2OC[C@@H](C)N(Cc2nccs2)C[C@@H]1C	0	2	1
CCCNC(=O)N1[C@@H](CO)[C@@H](c2ccccc2)C12CN(C(=O)CC1CC1)C2	0	-12	2
Fc1ccccc1-c1csc(-c2cccnc2)n1	1	5	x
COc1ccc2c3c(n(C)c2c1)[C@@H](CO)N(CC1CC1)CC31CN(C(=O)Nc2ccccc2)C1	0	3	-5
COc1ccc2c(CN3CCCC3)cc(=O)oc2c1	0	4	19*
COc1ccccc1-c1ccc2c(c1)O[C@@H](CN(C)Cc1ccc3c(c1)OCO3)[C@H](C)CN([C@@H](C)CO)S2(=O)=O	x	-2	23*
COc1ccc2c3c(n(C)c2c1)[C@@H](CO)N(C(=O)CC1CC1)CC31CCN(Cc2ccncc2)CC1	0	10	4
C[C@@H]1CN([C@@H](C)CO)C(=O)c2cc(NS(=O)(=O)c3ccc(Cl)cc3)ccc2O[C@@H]1CN(C)S(C)(=O)=O	-2	x	x
COc1cccc(CNC(=O)C[C@H]2CC[C@H]3[C@@H](COc4ccc(NS(=O)(=O)c5ccccc5F)cc4C(=O)N3C)O2)c1	0	1	3
COc1ccc(S(=O)(=O)Nc2ccc3c(c2)C(=O)N([C@@H](C)CO)C[C@H](C)[C@H](CN(C)C(=O)c2ccccc2)OCCCC[C@@H](C)O3)cc1	1	15	-3
C[C@@H]1CN([C@H](C)CO)C(=O)c2cc(N(C)C)ccc2O[C@@H](C)CCCCO[C@H]1CN(C)S(=O)(=O)c1ccc(Cl)cc1	0	x	x
COCC#Cc1cnc2c(c1)C(=O)N([C@@H](C)CO)C[C@@H](C)[C@@H](CN(C)S(=O)(=O)c1cn(C)cn1)O2	0	9	-5
COc1ccc(S(=O)(=O)N(C)C[C@H]2OCCCC[C@@H](C)Oc3ccc(NS(=O)(=O)c4ccc(Cl)cc4)cc3C(=O)N([C@H](C)CO)C[C@@H]2C)cc1	0	11	1
O=C(CN1CCOCC1)N1CCCCN2[C@H](CO)[C@@H](c3ccc(C#Cc4ccccc4)cc3)[C@@H]2C1	0	14	1
CC(C)NC(=O)N(C)C[C@@H]1OCCCC[C@H](C)Oc2ccc(NS(=O)(=O)c3cccs3)cc2C(=O)N([C@H](C)CO)C[C@@H]1C	x	-7	-5
SMILES	E-sel inducer	DENV2 CPE rescue	SIRT5 inh
O=C(NCC(c1cccs1)N1CCOCC1)C1CCN(S(=O)(=O)c2ccccc2C(F)(F)F)CC1 (stereo unspecified)	0	61*	-2
C[C@@H]1CCCCO[C@@H](CN(C)C(=O)Nc2ccc(C(F)(F)F)cc2)[C@H](C)CN([C@@H](C)CO)C(=O)c2cc(NS(=O)(=O)c3ccccc3)ccc2O1	0	54*	2
Cc1ccc(-c2csc3nc(CN(C)Cc4ccccc4)[nH]c(=O)c23)cc1	x	x	0
C/C=C/c1ccc([C@@H]2[C@H](CO)N(CC3CC3)C23CN(S(C)(=O)=O)C3)cc1	0	-2	-1
C[C@H](CO)N1C[C@H](C)[C@H](CN(C)C(=O)CCCN(C)C)OCCCC[C@H](C)Oc2ccc(NS(=O)(=O)c3cccs3)cc2C1=O	1	55*	-6
Cc1noc(C)c1NC(=O)N(C)C[C@@H]1Oc2ccc(NS(=O)(=O)c3cccs3)cc2C(=O)N([C@@H](C)CO)C[C@@H]1C	9	2	0
COCCN(C[C@@H]1N[C@@H](CO)[C@H]1c1ccc(-c2ccc(F)cc2)cc1)C(C)=O	0	-7	2
NCC[C@@H]1CC[C@H](NC(=O)C2CC2)[C@@H](CO)O1	0	-3	-1
O=C(C[C@H]1C=C[C@@H](NC(=O)C2CCOCC2)[C@H](CO)O1)NCc1ccncc1	-1	-3	-4
C/C=C/c1ccc([C@H]2[C@@H](CO)N(CC3CCCC3)C23CN(C(=O)CC2CC2)C3)cc1	0	-4	-1
O=C(C[C@@H]1CC[C@H](NC(=O)Nc2ccc3c(c2)OCO3)[C@@H](CO)O1)NCc1ccc2c(c1)OCO2	0	24*	x
C[C@H](CO)N1C[C@H](C)[C@@H](CN(C)Cc2ccc(C(F)(F)F)cc2)OCCCC[C@H](C)Oc2ccc(NS(=O)(=O)c3cccs3)cc2C1=O	0	4	21*
C/C=C/c1ccc([C@H]2[C@H]3CN(S(=O)(=O)c4cccs4)CCCCN3[C@H]2CO)cc1	0	7	7
CN1CCN(CC(O)COC(c2ccccc2)c2ccccc2)CC1 (stereo unspecified)	x	-7	1
C[C@@H]1CN([C@H](C)CO)S(=O)(=O)c2ccc(Br)cc2O[C@@H]1CN(C)C(=O)CN1CCOCC1	-2	55*!	-6
CC(=O)NC1C(=O)N(CCN2CCOCC2)c2ccc(Cl)cc21 (stereo unspecified)	0	2	-2
CO[C@H]1CN(C)C(=O)c2cc(NS(C)(=O)=O)ccc2OC[C@@H](C)N(CCC(F)(F)F)C[C@@H]1C	0	u	-7
CNC[C@H]1Oc2c(NC(=O)Nc3ccc4c(c3)OCO4)cccc2C(=O)N([C@@H](C)CO)C[C@H]1C	0	-2	99*
CC(C)NC(=O)Nc1ccc2c(c1)C(=O)N([C@H](C)CO)C[C@@H](C)[C@H](CN(C)Cc1ccc(C(F)(F)F)cc1)OCCCC[C@@H](C)O2	x	32*	8
Cc1oc(-c2ccc(-c3ccccc3)cc2)nc1CN(C)C1CCOC1 (stereo unspecified)	0	-4	18*
O=C(C[C@@H]1C[C@@H]2c3cc(NC(=O)Cc4ccncc4)ccc3O[C@@H]2[C@@H](CO)O1)NCCN1CCCCC1	0	77*	1
